Entries after “also recorded” stand apart in the source; their conditions may differ. Where a SMILES comes first, the peptide text is derived from it.
Assays:
[1] = test system: HIV-1HXB2 in MT-4 Luc cells; assay: MT-4 Luc assay, protection from HIV-1-induced cell death; type: cell-based; conditions: for IC50 of inhibition of HIV-1 replication in cells: MT-4 Luc cell system, in words; for inhibitory effect against HIV-1 replication: MT-4 Luc cells infected with HIV-1, luciferase signal, various concentrations (Figure 4)
RT-associated RNase H = RT-associated RNase H (Human immunodeficiency virus type 1 group M subtype B, UniProt P04585); assay: RT-associated RNase H activity assay; type: biochemical, HIV-1
[2] = test system: X4-tropic HIV-1HXB2 on MT-4 cells; assay: HIV-1 replication kinetics in MT-4 cells; type: cell-based; conditions: 0.5 μM peptide, replication kinetics (Figure 5B)
Method in brief: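 MT-4 cells (1×10^5) were exposed to HIV-1HXB2-containing culture supernatant (ca. 0.2-50 ng p24) for 30 min at room temperature, then washed and cultured with or without 0.5 μM test peptide. Supernatants were collected at several time points, with cells passaged if necessary. Replication was read out as p24 antigen levels measured by ELISA.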

MT-4 Luc cells = conditions: MT-4 Luc system (Figure 4)

Row | Compound | antiviral effect ([1]; MT-4 Luc cells, at a concentration of 20 μM) | anti-HIV-1 activity ([1]; MT-4 Luc cells, below concentrations of 20 μM) | IC50 (RT-associated RNase H) [nM] | IC50 of inhibition of HIV-1 replication in cells [1] | inhibitory effect against HIV-1 replication [1] | replication of HIV-1HXB2 [2] | cytotoxicity, comparison (MT-4 Luc cells)
1 | CC(=O)N[C@@H](CC(C)C)C(=O)N[C@@H](CCC(N)=O)C(=O)N[C@@H](CCC(N)=O)C(=O)N[C@@H](CC(C)C)C(=O)N[C@@H](CC(C)C)C(=O)N[C@@H](Cc1ccccc1)C(=O)N[C@@H](CCCNC(=N)N)C(=O)N[C@@H](CCCNC(=N)N)C(=O)N[C@@H](CCCNC(=N)N)C(=O)N[C@@H](CCCNC(=N)N)C(=O)N[C@@H](CCCNC(=N)N)C(=O)N[C@@H](CCCNC(=N)N)C(=O)N[C@@H](CCCNC(=N)N)C(=O)N[C@@H](CCCNC(=N)N)C(N)=O [Vpr-1 R8] (Ac-LQQLLFRRRRRRRR-NH2) | weak antiviral effect |  |  |  |  |  | 
2 | CC[C@H](C)[C@H](NC(C)=O)C(=O)N[C@@H](Cc1c[nH]cn1)C(=O)N[C@@H](Cc1ccccc1)C(=O)N[C@@H](CCCNC(=N)N)C(=O)N[C@H](C(=O)NCC(=O)N[C@@H](CCCNC(=N)N)C(=O)N[C@@H](CCCNC(=N)N)C(=O)N[C@@H](CCCNC(=N)N)C(=O)N[C@@H](CCCNC(=N)N)C(=O)N[C@@H](CCCNC(=N)N)C(=O)N[C@@H](CCCNC(=N)N)C(=O)N[C@@H](CCCNC(=N)N)C(=O)N[C@@H](CCCNC(=N)N)C(N)=O)[C@@H](C)CC [Vpr-2 R8] (Ac-IHFRIGRRRRRRRR-NH2) |  | no significant anti-HIV-1 activity |  |  |  |  | 
3 | CC[C@H](C)[C@H](NC(=O)[C@H](CCCNC(=N)N)NC(=O)[C@H](Cc1ccccc1)NC(=O)[C@H](Cc1cnc[nH]1)NC(=O)[C@@H](NC(=O)[C@H](Cc1ccccc1)NC(=O)[C@H](CC(C)C)NC(=O)[C@H](CC(C)C)NC(=O)[C@H](CCC(N)=O)NC(=O)[C@H](CCC(N)=O)NC(=O)[C@H](CC(C)C)NC(C)=O)[C@@H](C)CC)C(=O)NCC(=O)N[C@@H](CCCNC(=N)N)C(=O)N[C@@H](CCCNC(=N)N)C(=O)N[C@@H](CCCNC(=N)N)C(=O)N[C@@H](CCCNC(=N)N)C(=O)N[C@@H](CCCNC(=N)N)C(=O)N[C@@H](CCCNC(=N)N)C(=O)N[C@@H](CCCNC(=N)N)C(=O)N[C@@H](CCCNC(=N)N)C(N)=O [Vpr-3 R8] |  |  | > 500 | submicromolar | significant inhibitory effects | quite low; also recorded: extensively suppressed | less cytotoxic than Vpr-4 R8
4 | CC[C@H](C)[C@H](NC(=O)[C@H](C)NC(=O)[C@H](CCC(=O)O)NC(C)=O)C(=O)N[C@H](C(=O)N[C@@H](CCCNC(=N)N)C(=O)N[C@H](C(=O)N[C@@H](CC(C)C)C(=O)N[C@@H](CCC(N)=O)C(=O)N[C@@H](CCC(N)=O)C(=O)N[C@@H](CC(C)C)C(=O)N[C@@H](CC(C)C)C(=O)N[C@@H](Cc1ccccc1)C(=O)N[C@H](C(=O)N[C@@H](Cc1c[nH]cn1)C(=O)N[C@@H](Cc1ccccc1)C(=O)N[C@@H](CCCNC(=N)N)C(=O)N[C@H](C(=O)NCC(=O)N[C@@H](CCCNC(=N)N)C(=O)N[C@@H](CCCNC(=N)N)C(=O)N[C@@H](CCCNC(=N)N)C(=O)N[C@@H](CCCNC(=N)N)C(=O)N[C@@H](CCCNC(=N)N)C(=O)N[C@@H](CCCNC(=N)N)C(=O)N[C@@H](CCCNC(=N)N)C(=O)N[C@@H](CCCNC(=N)N)C(N)=O)[C@@H](C)CC)[C@@H](C)CC)[C@@H](C)CC)[C@@H](C)CC [Vpr-4 R8] |  |  | > 500 | submicromolar | significant inhibitory effects |  | 

Reference: publication PMC4486249 (Journal of medicinal chemistry, 2010)
